OX1R antag-1 – antagonists of human orexin 1 receptor (OX1R); OX1R-expressing cells, FRET antagonist read-out; inhibition, % at 6.6 µM; hit rate 1.8% among 330,000; AID 485270; in the data active = inhibition mostly above about 38%, no sharp cut-off; inactive = mostly below about 40%;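 note: 0% = agonist challenge alone and 100% = reference antagonist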
TRPML3 agonist – agonists of human TRPML3 channel; Q8TDD5; HEK293 TRPML3-YFP, Fluo-8 calcium fluorescence; 100% = the carbachol control signal; activation, % at 3 µM; hit rate 0.29% among 220,000;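 active = activation above its plate's cutoff, the mean activation of the plate's test wells plus 3 SD, cut at about 12% in these data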;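 note: 0% = DMSO only wells and 100% = carbachol wells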
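Test system: HEK293 cells stably carrying human TRPML3-YFP; Doses: single dose, 3 µM final nominal compound, 0.3% DMSO final; Schedule: dye loading 1 h 37 °C then 30 min ambient, 125 s read; Technique: Fluo-8 calcium fluorescence; Benchmarks: high control carbachol 87 µM, low control DMSO.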
TRPN1 ag – agonists of zebrafish TRPN1 channel | hit rate 0.18% among 220,000 | activation, % at 3 µM | HEK293 zebrafish TRPN1-YFP, Fluo-8 calcium fluorescence; 100% = response to 87 µM carbachol;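 active = activation above its plate's cutoff, the mean activation of test wells on that plate plus 3 SD, cut at about 19% in these data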;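 note: 0% = DMSO alone and 100% = 87 µM carbachol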
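Assay system: Zebrafish TRPN1-YFP in HEK293 cells | Incubation: Dye loading 1 h at 37 °C, then 30 min room temperature | Measured by: Kinetic Fluo-8 fluorescence, ex 470-495, em 515-575 nm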
OX1R antag-2 – blocks the human orexin 1 receptor; hit rate 0.43% among 330,000; inhibition, % at 5 µM; AID 434989; CHO/OX1R cells, Fluo-8 calcium fluorescence, orexin A;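 active = inhibition above its plate's threshold, mean inhibition of all tested compounds on the plate plus 3 SD, cut at about 37% in these data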;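 note: 0% = orexin A challenge wells and 100% = SB-334867-A antagonist wells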
CHO parental Ca – counter-screen for OX1R antagonists: effect in parental CHO cells. parental CHO-K1, ATP-induced calcium, Fluo-8 fluorescence. inhibition, % at 5.6 µM. hit rate 0.63% among 330,000;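 active = inhibition above that plate's mean sample inhibition plus 3 SD, cut at about 26% in these data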;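 note: 0% = ATP-challenged DMSO wells and 100% = DMSO wells without ATP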
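Assay system – parental CHO cells · Reagent – ATP stimulus · Detection – intracellular calcium via Fluo-8 no-wash fluorescent dye · Evaluation – percent inhibition of ATP-evoked calcium rise, normalized to controls · Controls – ATP wells versus no-ATP DMSO wells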
GPR7 antagonist – blocks human GPR7 receptor signaling; P48145; GPR7-expressing cells, fluorescence antagonist assay; inhibition, % at 4.4 µM; hit rate 1.1% among 290,000; in the data active = inhibition above about 16%, passing the limit was not always enough;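 note: cells stimulated with the agonist NPW; 0% = agonist with vehicle and 100% = vehicle without agonist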
Target sequence (P48145 whole entry, looked up): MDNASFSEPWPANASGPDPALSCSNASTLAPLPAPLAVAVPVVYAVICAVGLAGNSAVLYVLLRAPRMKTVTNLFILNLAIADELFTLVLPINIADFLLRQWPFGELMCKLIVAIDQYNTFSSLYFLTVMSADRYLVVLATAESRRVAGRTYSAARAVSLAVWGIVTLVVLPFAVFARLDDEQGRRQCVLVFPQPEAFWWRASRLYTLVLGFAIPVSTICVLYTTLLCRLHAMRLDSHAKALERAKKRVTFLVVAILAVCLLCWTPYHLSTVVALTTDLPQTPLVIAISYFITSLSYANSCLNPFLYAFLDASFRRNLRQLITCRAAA
OX1R HTRF confirm – confirmation of human orexin 1 receptor antagonists, HTRF format | shares compounds with OX1R antag-1 | OX1R-expressing cells, HTRF antagonist assay | inhibition, % at 6.6 µM | hit rate 49% among 1,800 | AID 492964; in the data active = inhibition above about 55%;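 note: CHO cells expressing OX1R stimulated with orexin A at about EC80; 0% = agonist challenge alone and 100% = reference antagonist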
CHO-K1 HTRF – counter-screen: parental CHO-K1 HTRF response; shares compounds with OX1R antag-1; parental CHO-K1 cells, HTRF counterscreen; inhibition, % at 6.6 µM; hit rate 48% among 1,800; AID 493232; in the data active = inhibition above about 17%;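 note: 0% = agonist challenge with vehicle and 100% = vehicle alone without agonist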
The depositor's hits bear a star. Hits are enriched below; roughly 3.2% of the tested compounds scored in any of these assays.

What do the screens show for `CCOc1ccc(N(CC(=O)NC(C(C)C)C(C)C)S(=O)(=O)c2ccc(OC)c(OC)c2)cc1`?
OX1R antag-1: 23; TRPML3 agonist: 1; TRPN1 ag: 1; OX1R antag-2: -35; CHO parental Ca: -25; GPR7 antagonist: -4

What do the screens show for `Cc1cc(C)nc(SCc2cnc(C)nc2N)n1`?
OX1R antag-1: 4; TRPML3 agonist: 1; TRPN1 ag: 1; OX1R antag-2: -13; CHO parental Ca: -4; GPR7 antagonist: -8

How did CSc1cccc(NC(=O)/C=C/c2cccc(Cl)c2)c1 do in these assays?
OX1R antag-1: 78*; TRPML3 agonist: 0; TRPN1 ag: 0; OX1R antag-2: -1; CHO parental Ca: -11; GPR7 antagonist: -1; OX1R HTRF confirm: 71*; CHO-K1 HTRF: 15

How did CC(C)(C)c1cc[n+](-c2nc([O-])sc2C=O)cc1 do in these assays?
OX1R antag-1: 79*; TRPML3 agonist: 0; TRPN1 ag: 0; OX1R antag-2: 19; CHO parental Ca: -8; GPR7 antagonist: -1; OX1R HTRF confirm: 72*; CHO-K1 HTRF: 74*

Results for Cc1ccc(-n2c3nc(=O)[nH]c(=O)c-3cc3cc([N+](=O)[O-])ccc32)cc1 ?
OX1R antag-1: 84*; TRPML3 agonist: 1; TRPN1 ag: 2; OX1R antag-2: -6; CHO parental Ca: -12; GPR7 antagonist: 7; OX1R HTRF confirm: 56*; CHO-K1 HTRF: 65*

How did NC(=O)CC(NC(=O)Cc1cccc2ccccc12)c1ccc(NCCN2CCCC2)c([N+](=O)[O-])c1 (stereo unspecified) do in these assays?
OX1R antag-1: 84*; OX1R antag-2: -6; CHO parental Ca: -8; GPR7 antagonist: 3; OX1R HTRF confirm: 22; CHO-K1 HTRF: 13

How did O=[N+]([O-])c1cc(-c2nc(-c3ccncc3)no2)ccc1Cl do in these assays?
OX1R antag-1: 59; TRPML3 agonist: 0; TRPN1 ag: 0; OX1R antag-2: -2; CHO parental Ca: 3; GPR7 antagonist: -11

How did COc1ccc(OC)c(CCNC(=O)c2ccc3c(c2)N(Cc2ccccc2)CCS3)c1 do in these assays?
OX1R antag-1: 23; OX1R antag-2: -25; CHO parental Ca: -32; GPR7 antagonist: 15

How did NS(=O)(=O)c1ccc(CCNC(=O)CN2C(=O)NC(c3ccccc3)(c3ccccc3)C2=O)cc1 do in these assays?
OX1R antag-1: 4; OX1R antag-2: -13; CHO parental Ca: -10

Results for O=C(c1cccc(C(F)(F)F)c1)C1CCCN(C(=O)CCCn2cncn2)C1 (stereo unspecified) ?
OX1R antag-1: 1; TRPML3 agonist: 0; TRPN1 ag: 0; OX1R antag-2: -10; CHO parental Ca: -19; GPR7 antagonist: 0

How did COC(C(=O)Nc1ccnn1C1CCN(Cc2cnn(C(C)C)c2)CC1)c1ccccc1 (stereo unspecified) do in these assays?
OX1R antag-1: 22; OX1R antag-2: -2; CHO parental Ca: -11; GPR7 antagonist: -22

Results for CCCn1nc([N+](=O)[O-])c(C(C#N)c2nc3ccccc3o2)c(Cl)c1=O (stereo unspecified) ?
OX1R antag-1: 87*; TRPML3 agonist: 0; TRPN1 ag: -1; OX1R antag-2: -1; CHO parental Ca: -15; GPR7 antagonist: 1; OX1R HTRF confirm: 46; CHO-K1 HTRF: 22*

Results for COC(=O)Nc1nn(-c2ccc(C)cc2)c(=O)c(C#N)c1C ?
OX1R antag-1: 137*; TRPML3 agonist: -1; TRPN1 ag: 0; OX1R antag-2: 1; CHO parental Ca: -11; GPR7 antagonist: -6; OX1R HTRF confirm: 56*; CHO-K1 HTRF: 68*

How did CCNC(=O)CN1C(=O)NC(CCc2ccccc2)C1=O (stereo unspecified) do in these assays?
OX1R antag-1: 10; TRPML3 agonist: 1; TRPN1 ag: 3; OX1R antag-2: -10; CHO parental Ca: -6; GPR7 antagonist: -10

What do the screens show for `COc1ccccc1C(=O)NCc1ccc2c(c1)OCO2`?
OX1R antag-1: 8; TRPML3 agonist: 0; TRPN1 ag: 1; OX1R antag-2: 6; CHO parental Ca: -7; GPR7 antagonist: -6

What do the screens show for `O=C1C=C(N2CCCCC2)c2ccccc2C1=O`?
OX1R antag-1: 84*; OX1R antag-2: -19; CHO parental Ca: -9; OX1R HTRF confirm: 66*; CHO-K1 HTRF: 110*

What do the screens show for `Cc1cccn2c(=O)c3cc(C#N)c(=O)n(-c4c(C)n(C)n(-c5ccccc5)c4=O)c3nc12`?
OX1R antag-1: 147*; TRPML3 agonist: 1; TRPN1 ag: -1; OX1R antag-2: -19; CHO parental Ca: 3; GPR7 antagonist: -9; OX1R HTRF confirm: 53; CHO-K1 HTRF: 55*

How did CN1C(=O)C(C)(C)c2cc(S(=O)(=O)N3CCCC3C(=O)NCc3ccc(F)cc3)ccc21 (stereo unspecified) do in these assays?
OX1R antag-1: 78*; OX1R antag-2: -29; CHO parental Ca: -15; GPR7 antagonist: -3; OX1R HTRF confirm: 20; CHO-K1 HTRF: -4

How did COCCN(C(=O)CSc1nc2ccc(OC)cc2[nH]1)c1c(N)n(Cc2ccccc2)c(=O)[nH]c1=O do in these assays?
OX1R antag-1: 90*; OX1R antag-2: -15; CHO parental Ca: -7; OX1R HTRF confirm: 17; CHO-K1 HTRF: -4

What do the screens show for `CN(CCO)c1cc(N2CCCCC2)c2nonc2c1[N+](=O)[O-]`?
OX1R antag-1: 47; TRPML3 agonist: 0; TRPN1 ag: -1; OX1R antag-2: -5; CHO parental Ca: -7; GPR7 antagonist: -9

How did COc1ccc(CCn2c(-c3ccccc3)nc3c(c(=O)c4ccccc4n3C)c2=O)cc1 do in these assays?
OX1R antag-1: 11; TRPML3 agonist: 1; TRPN1 ag: 0; OX1R antag-2: -23; CHO parental Ca: -16; GPR7 antagonist: 1

Results for Cn1c(=O)[nH]c(NCCc2ccc(O)cc2)c([N+](=O)[O-])c1=O ?
OX1R antag-1: 18; OX1R antag-2: -3; CHO parental Ca: 6

What do the screens show for `Cn1nnnc1Sc1ccc(C(=O)O)cc1[N+](=O)[O-]`?
OX1R antag-1: 90*; TRPML3 agonist: 0; TRPN1 ag: 0; OX1R antag-2: -9; CHO parental Ca: -5; GPR7 antagonist: -17; OX1R HTRF confirm: 37; CHO-K1 HTRF: 54*

What do the screens show for `O=C(N/N=C/c1ccccc1[N+](=O)[O-])C(=O)N1CCCC1`?
OX1R antag-1: 92*; TRPML3 agonist: 0; TRPN1 ag: 1; OX1R antag-2: -15; CHO parental Ca: 1; GPR7 antagonist: 8; OX1R HTRF confirm: 22; CHO-K1 HTRF: 26*
